Test results as given in ChEMBL document CHEMBL3232716, “Tailoring cytotoxicity of antimicrobial peptidomimetics with high activity against multidrug-resistant Escherichia coli” (J Med Chem, 2014).
≈ marks a conversion by molar mass, not a printed value. Square brackets hold non-standard residues; d marks the D form. Peptide text beside a SMILES is read from it. hArg = N=C(N)NCCCC[C@H](N)C(=O)O; Nspe = C[C@H](NCC(=O)O)c1ccccc1; Nphe = O=C(O)CNCc1ccccc1

What was measured:
Acinetobacter baumannii = test: Antibacterial activity against multidrug-resistant Acinetobacter baumannii clinical isolate E2-1228625 after 18 hrs by microdilution broth method; type: functional; settings: clinical isolate E2-1228625, 18 h
Staphylococcus aureus = test: Antibacterial activity against methicillin-resistant Staphylococcus aureus ATCC 33591 after 18 hrs by microdilution broth method; type: functional; settings: ATCC 33591, 18 h
Outline: (§1)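 CLSI broth microdilution. […] Incubated 35 °C in ambient air for 18 h. MIC taken as the lowest concentration with no visible growth versus the compound-free control. Reported as median and range of three independent biological replicates run on separate days.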

HeLa = test: Cytotoxicity against human HeLa cells after 1 hr by MTS/PMS assay; type: cell-based
Outline: (§2)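 Monolayers (passage 4–10) grown ~21–25 h to ~90% confluence. Seeding per well: HeLa 8000, HepG2 23 000, NIH 3T3 22 000, IEC-6 16 000, Caco-2 25 000. Cells washed with HBSS/10 mM Hepes pH 7.4 and exposed 1 h at 37 °C, 50 rpm, to compound 0–2000 μM in culture medium. MTS 240 μg/mL/PMS 2.4 μg/mL for 1.5–4 h, A492. Viability referenced to SDS and untreated controls; IC50 from one biological replicate in triplicate.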

Caco-2 = test: Cytotoxicity against human Caco2 cells after 1 hr by MTS/PMS assay; type: cell-based; settings: Caco-2, 1 h; outline: as §2
HepG2 = test: Cytotoxicity against human HepG2 cells after 1 hr by MTS/PMS assay; type: cell-based; settings: HepG2, 1 h; outline: as §2
[1] = Cytotoxicity against rat IEC-6 cells after 1 hr by MTS/PMS assay; type: cell-based; settings: IEC-6, 1 h; outline: as §2
[2] = Cytotoxicity against mouse NIH/3T3 cells after 1 hr by MTS/PMS assay; type: cell-based; settings: NIH3T3, 1 h; outline: as §2
HUVEC = test: Cytotoxicity against HUVEC after 1 hr by MTS/PMS assay; type: cell-based; settings: Homo sapiens
Outline: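 HUVEC seeded at 15 000 cells/well on collagen-coated wells (0.6 μg/cm2), passage 4–10, grown to ~90% confluence over 21–25 h. Cells exposed to compound (0–2000 μM) in F-12K medium for 1 h at 37 °C. MTS 240 μg/mL with PMS 9.6 μg/mL in HBSS for 1.5–4 h, then A492. Viability referenced to 0.2% SDS and untreated cells; IC50 reported.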

[3] = Binding affinity to synthetic POPC/POPG liposomal membrane at 20 uM by circular dichroism analysis; type: physicochemical; settings: artificial membrane
Outline: (§3)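 CD spectra recorded with 20 μM test compound and 2 mM liposomes in 10 mM Tris buffer, pH 7.5. Liposomes were roughly 100 nm: POPC/POPG 7:3 (bacterial model) or POPC/POPG/cholesterol 5:3:2 (mammalian model). Lipid concentration was standardized by enzymatic phospholipid colorimetric assay.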

[4] = Binding affinity to cholesterol containing synthetic POPC/POPG liposomal membrane at 20 uM by circular dichroism analysis; type: physicochemical; settings: artificial membrane; outline: as §3
Escherichia coli [5] = test: Antibacterial activity against Escherichia coli ATCC 25922 after 18 hrs by microdilution broth method; type: functional; settings: ATCC 25922, 18 h; outline: as §1
Escherichia coli [6] = test: Antibacterial activity against extended-spectrum beta-lactamase producing multidrug-resistant and colistin-susceptible Escherichia coli CTX-M-15 clinical isolate Aar 11 after 18 hrs by microdilution broth method; type: functional; settings: CTX-M-15, 18 h
Escherichia coli [7] = test: Antibacterial activity against NDM-1 producing Escherichia coli clinical isolate 74859898 after 18 hrs by microdilution broth method; type: functional; settings: clinical isolate 74859898, 18 h
Enterococcus faecium = test: Antibacterial activity against vancomycin-resistant Enterococcus faecium ATCC 700221 after 18 hrs by microdilution broth method; settings: ATCC 700221, 18 h

SMILES	MIC (Acinetobacter baumannii)	MIC (Staphylococcus aureus)	IC50 (HeLa)	IC50 (Caco-2)	IC50 (HepG2)	IC50 [1]	IC50 [2]	IC50 (HUVEC)	Activity [3]	Activity [4]	MIC (Escherichia coli [5])	MIC (Escherichia coli [6])	MIC (Escherichia coli [7])	MIC (Enterococcus faecium)
CC(=O)N[C@@H](CCCCN)C(=O)N(CCC(=O)N[C@@H](CCCCNC(=N)N)C(=O)N(CCC(=O)N[C@@H](CCCCN)C(=O)N(CCC(=O)N[C@@H](CCCCNC(=N)N)C(=O)N(CCC(=O)N[C@@H](CCCCN)C(=O)N(CCC(=O)N[C@@H](CCCCNC(=N)N)C(=O)N(CCC(N)=O)[C@@H](C)c1ccccc1)[C@@H](C)c1ccccc1)[C@@H](C)c1ccccc1)[C@@H](C)c1ccccc1)[C@@H](C)c1ccccc1)[C@@H](C)c1ccccc1	8 µM (≈ 16 µg/mL)	16 µM (≈ 32.1 µg/mL)	39 µM	330 µM	100 µM	147 µM	135 µM	497 µM	Not Active	Not Active	2 µM (≈ 4.01 µg/mL)	4 µM (≈ 8.02 µg/mL)	2 µM (≈ 4.01 µg/mL)	16 µM (≈ 32.1 µg/mL)
CC(=O)N[C@@H](CCCCNC(=N)N)C(=O)N(CCC(=O)N[C@@H](CCCCN)C(=O)N(CCC(=O)N[C@@H](CCCCNC(=N)N)C(=O)N(CCC(=O)N[C@@H](CCCCN)C(=O)N(CCC(=O)N[C@@H](CCCCNC(=N)N)C(=O)N(CCC(N)=O)Cc1ccccc1)Cc1ccccc1)Cc1ccccc1)Cc1ccccc1)Cc1ccccc1	128 µM (≈ 209 µg/mL)	64 µM (≈ 104 µg/mL)	508 µM	> 1000 µM	943 µM	> 1000 µM	745 µM	> 1000 µM	Not Active	Not Active	8 µM (≈ 13.1 µg/mL)	16 µM (≈ 26.1 µg/mL)	8 µM (≈ 13.1 µg/mL)	128 µM (≈ 209 µg/mL)
O=C(O)c1cn(C2CC2)c2cc(N3CCNCC3)c(F)cc2c1=O [CIPROFLOXACIN]		0.25 µM (≈ 0.0828 µg/mL)									< 0.125 µM			
CC(=O)N[C@@H](CCCCNC(=N)N)C(=O)N(CC(=O)N[C@@H](CCCCN)C(=O)N(CC(=O)N[C@@H](CCCCNC(=N)N)C(=O)N(CC(=O)N[C@@H](CCCCN)C(=O)N(CC(=O)N[C@@H](CCCCNC(=N)N)C(=O)N(CC(N)=O)Cc1ccccc1)Cc1ccccc1)Cc1ccccc1)Cc1ccccc1)Cc1ccccc1 (Ac-[hArg][Nphe]K[Nphe][hArg][Nphe]K[Nphe][hArg][Nphe]-NH2)	> 128 µM	128 µM (≈ 200 µg/mL)	506 µM	> 1000 µM	980 µM	972 µM	> 1000 µM	> 1000 µM	Not Active	Not Active	8 µM (≈ 12.5 µg/mL)	16 µM (≈ 25 µg/mL)	8 µM (≈ 12.5 µg/mL)	128 µM (≈ 200 µg/mL)
CC(=O)N[C@@H](CCCCN)C(=O)N(CCC(=O)N[C@@H](CCCCNC(=N)N)C(=O)N(CCC(=O)N[C@@H](CCCCN)C(=O)N(CCC(=O)N[C@@H](CCCCNC(=N)N)C(=O)N(CCC(=O)N[C@@H](CCCCN)C(=O)N(CCC(=O)N[C@@H](CCCCNC(=N)N)C(=O)N(CCC(N)=O)Cc1ccccc1)Cc1ccccc1)Cc1ccccc1)Cc1ccccc1)Cc1ccccc1)Cc1ccccc1	16 µM (≈ 30.7 µg/mL)	32 µM (≈ 61.5 µg/mL)	228 µM	> 1000 µM	321 µM	457 µM	362 µM	> 1000 µM	Not Active	Not Active	1 µM (≈ 1.92 µg/mL)	1 µM (≈ 1.92 µg/mL)	1 µM (≈ 1.92 µg/mL)	32 µM (≈ 61.5 µg/mL)
CN[C@H](CC(C)C)C(=O)N[C@H]1C(=O)N[C@@H](CC(N)=O)C(=O)N[C@H]2C(=O)N[C@H]3C(=O)N[C@H](C(=O)N[C@H](C(=O)O)c4cc(O)cc(O)c4-c4cc3ccc4O)[C@H](O)c3ccc(c(Cl)c3)Oc3cc2cc(c3O[C@@H]2O[C@H](CO)[C@@H](O)[C@H](O)[C@H]2O[C@H]2C[C@](C)(N)[C@H](O)[C@H](C)O2)Oc2ccc(cc2Cl)[C@H]1O [VANCOMYCIN]	> 128 µM	0.5 µM (≈ 0.725 µg/mL)									> 128 µM	> 128 µM	> 128 µM	128 µM (≈ 186 µg/mL)
CC(=O)N[C@@H](CCCCN)C(=O)N(CC(=O)N[C@@H](CCCCNC(=N)N)C(=O)N(CC(=O)N[C@@H](CCCCN)C(=O)N(CC(=O)N[C@@H](CCCCNC(=N)N)C(=O)N(CC(=O)N[C@@H](CCCCN)C(=O)N(CC(=O)N[C@@H](CCCCNC(=N)N)C(=O)N(CC(=O)N[C@@H](CCCCN)C(=O)N(CC(N)=O)Cc1ccccc1)Cc1ccccc1)Cc1ccccc1)Cc1ccccc1)Cc1ccccc1)Cc1ccccc1)Cc1ccccc1 (Ac-K[Nphe][hArg][Nphe]K[Nphe][hArg][Nphe]K[Nphe][hArg][Nphe]K[Nphe]-NH2)	4 µM (≈ 8.45 µg/mL)	32 µM (≈ 67.6 µg/mL)	99 µM	> 1000 µM	378 µM	319 µM	254 µM	418 µM	Not Active	Not Active	1 µM (≈ 2.11 µg/mL)	1 µM (≈ 2.11 µg/mL)	1 µM (≈ 2.11 µg/mL)	8 µM (≈ 16.9 µg/mL)
CO/N=C(\C(=O)N[C@@H]1C(=O)N2C(C(=O)O)=C(COC(C)=O)CS[C@H]12)c1csc(N)n1 [CEFOTAXIME]	> 128 µM	> 128 µM									< 0.125 µM	> 128 µM	> 128 µM	> 128 µM
CC(=O)N[C@@H](CCCCN)C(=O)N(CC(=O)N[C@@H](CCCCNC(=N)N)C(=O)N(CC(=O)N[C@@H](CCCCN)C(=O)N(CC(=O)N[C@@H](CCCCNC(=N)N)C(=O)N(CC(=O)N[C@@H](CCCCN)C(=O)N(CC(=O)N[C@@H](CCCCNC(=N)N)C(=O)N(CC(N)=O)[C@@H](C)c1ccccc1)[C@@H](C)c1ccccc1)[C@@H](C)c1ccccc1)[C@@H](C)c1ccccc1)[C@@H](C)c1ccccc1)[C@@H](C)c1ccccc1 (Ac-K[Nspe][hArg][Nspe]K[Nspe][hArg][Nspe]K[Nspe][hArg][Nspe]-NH2)	2 µM (≈ 3.84 µg/mL)	16 µM (≈ 30.7 µg/mL)	52 µM	376 µM	77 µM	67 µM	121 µM	351 µM	Not Active	Not Active	2 µM (≈ 3.84 µg/mL)	4 µM (≈ 7.69 µg/mL)	2 µM (≈ 3.84 µg/mL)	2 µM (≈ 3.84 µg/mL)
CC(=O)N[C@@H](CCCCNC(=N)N)C(=O)N(CCC(=O)N[C@@H](CCCCN)C(=O)N(CCC(=O)N[C@@H](CCCCNC(=N)N)C(=O)N(CCC(=O)N[C@@H](CCCCN)C(=O)N(CCC(=O)N[C@@H](CCCCNC(=N)N)C(=O)N(CCC(N)=O)[C@@H](C)c1ccccc1)[C@@H](C)c1ccccc1)[C@@H](C)c1ccccc1)[C@@H](C)c1ccccc1)[C@@H](C)c1ccccc1	64 µM (≈ 109 µg/mL)	16 µM (≈ 27.2 µg/mL)	136 µM	> 1000 µM	185 µM	186 µM	237 µM		Not Active	Not Active	8 µM (≈ 13.6 µg/mL)	8 µM (≈ 13.6 µg/mL)	8 µM (≈ 13.6 µg/mL)	64 µM (≈ 109 µg/mL)
CC[C@H](C)[C@H](NC(=O)CN)C(=O)NCC(=O)N[C@@H](C)C(=O)N[C@H](C(=O)N[C@@H](CC(C)C)C(=O)N[C@@H](CCCCN)C(=O)N[C@H](C(=O)N[C@@H](CC(C)C)C(=O)N[C@H](C(=O)N[C@H](C(=O)NCC(=O)N[C@@H](CC(C)C)C(=O)N1CCC[C@H]1C(=O)N[C@@H](C)C(=O)N[C@@H](CC(C)C)C(=O)N[C@H](C(=O)N[C@@H](CO)C(=O)N[C@@H](Cc1c[nH]c2ccccc12)C(=O)N[C@H](C(=O)N[C@@H](CCCCN)C(=O)N[C@@H](CCCNC(=N)N)C(=O)N[C@@H](CCCCN)C(=O)N[C@@H](CCCNC(=N)N)C(=O)N[C@@H](CCC(N)=O)C(=O)N[C@@H](CCC(N)=O)C(N)=O)[C@@H](C)CC)[C@@H](C)CC)[C@@H](C)O)[C@@H](C)O)C(C)C)C(C)C [MELITTIN]			1.9 µM	4.5 µM	2.5 µM									
